Experimental data as given in ChEMBL document CHEMBL1131592, “DNA-Directed alkylating agents. 7. Synthesis, DNA interaction, and antitumor activity of bis(hydroxymethyl)- and bis(carbamate)-substituted pyrrolizines and imidazoles” (J Med Chem, 1998).

Legend:
P388 = assay: Compound was evaluated for reduction in P388 (type I DNA) cell numbers to 50% of control values after a 72 hour exposure.; type: functional, cell-based; settings: Mus musculus, P388, 72 h
How it was run: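 P388 murine leukemia cells, log-phase cultures; drug present throughout 72 h growth period. IC50 = nominal drug concentration reducing cell density to 50% of control; eight control wells per plate. Averages of at least two (table footnote: three) independent determinations.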

Nucleic Acid = assay: Rate constants (1/s x 10e4) for loss of compound when incubated with calf thymus DNA in SHE buffer (pH 7.0) at 37 degree Centigrade, as determined by HPLC; type: nucleic-acid assay; settings: Bos taurus
How it was run: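 Aliquots extracted into 1-butanol with NaOAc; unreacted drug quantified by C-18 reverse-phase HPLC, 254 nm. kobs (hydrolysis plus alkylation) from ln(peak area) vs time fit.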

Row | Structure (SMILES) | IC50 (P388) [µM] | k obs (Nucleic Acid) [s⁻¹]
1 | O=C(Nc1ccc(CCCc2c(CO)c(CO)c3n2CCC3)cc1)c1ccc(Nc2ccnc3ccccc23)cc1 | 0.11 | 0.000186
2 | O=C(Nc1ccc(CCc2c(CO)c(CO)c3n2CCC3)cc1)c1ccc(Nc2ccnc3ccccc23)cc1 | 0.03 | 0.000158
3 | O=C(Nc1ccc(CCCn2cnc(CO)c2CO)cc1)c1ccc(Nc2ccnc3ccccc23)cc1 | > 20 | 
4 | CNC(=O)OCc1nc(SC)n(CCCc2ccc(NC(=O)c3ccc(Nc4ccnc5ccccc45)cc3)cc2)c1COC(=O)NC | 11 | 8.8e-05
5 | CNC(=O)OCc1nc(SC)n(C)c1COC(=O)NC | > 20 | 0.000134
6 | OCc1c(CO)c2n(c1CCCc1ccc(Nc3c4ccccc4nc4ccccc34)cc1)CCC2 | 1.3 | 0.000187

Results, then the molecule that gave them:

Row | IC50 (P388) [µM] | k obs (Nucleic Acid) [s⁻¹] | Structure (SMILES)
7 | 16 |  | CNC(=O)OCc1ncn(CCCc2ccc(Nc3c4ccccc4nc4ccccc34)cc2)c1COC(=O)NC
8 | 1.3 |  | CSc1nc(CO)c(CO)n1CCCc1ccc(Nc2c3ccccc3nc3ccccc23)cc1
9 | > 20 |  | CSc1nc(CO)c(CO)n1CCCc1ccc(NC(=O)c2ccc(Nc3ccnc4ccccc34)cc2)cc1
10 | 12 |  | OCc1ncn(CCCc2ccc(Nc3c4ccccc4nc4ccccc34)cc2)c1CO
11 | > 20 |  | CNC(=O)OCc1ncn(CCCc2ccc(NC(=O)c3ccc(Nc4ccnc5ccccc45)cc3)cc2)c1COC(=O)NC
12 | 0.8 | 0.000161 | CNC(=O)OCc1nc(SC)n(CCCc2ccc(Nc3c4ccccc4nc4ccccc34)cc2)c1COC(=O)NC
